dFosB act – activators of delta FosB homodimer, primary screen, biochemical, fluorescence polarization, TAMRA-CDK5 oligo, single point; activation, % at 25 µM; purified delta FosB; percent of positive-control signal above neutral wells; Protein FosB (Mus musculus), P13346; hit rate 0.99% among 340,000;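 active means mean activation above about 17%, with every replicate also reaching it, limit read from the data, passing the limit was not always enough; inconclusive means only one of the two conditions met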
Target sequence (P13346 whole entry, looked up): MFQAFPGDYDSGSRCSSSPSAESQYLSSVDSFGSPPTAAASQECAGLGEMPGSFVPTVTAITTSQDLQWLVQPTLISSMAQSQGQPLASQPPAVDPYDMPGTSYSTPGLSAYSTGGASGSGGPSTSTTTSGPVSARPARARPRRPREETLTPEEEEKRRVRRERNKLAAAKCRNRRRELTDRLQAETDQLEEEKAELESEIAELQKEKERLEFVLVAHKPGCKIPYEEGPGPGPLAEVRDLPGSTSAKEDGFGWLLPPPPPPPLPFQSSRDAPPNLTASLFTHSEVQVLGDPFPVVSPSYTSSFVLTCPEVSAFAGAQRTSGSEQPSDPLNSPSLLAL
INS-1E GSIS act – GLuc luminescence reporter in INS-1E cells, primary screen for activators of glucose-dependent secretion of insulin; INS-1E GLuc reporter insulin secretion, 2-3 h; activation, % at 16.6 µM; hit rate 0.61% among 370,000;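 active means lowest replicate activation of at least 40%, so every replicate reaches that level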;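 further: 0% = median of neutral control wells and 100% = median of IBMX positive control wells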
PAX8 inh HTS – inhibitors of PAX8-driven TPO luciferase reporter, primary screen, RMG-I cells, single concentration; SteadyGlo, 24 h; inhibition, % at 12.6 µM; hit rate 1.2% among 360,000; AID 652154, 2013;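 active means mean replicate inhibition at least 60% with every replicate also reaching 60%; inconclusive means only one of the two criteria is met; inactive means mean below 60% and not all replicates reaching 60%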;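 further: luciferase light reporting Pax8 driven TPO promoter activity; plate controls were median of neutral control wells for no effect and mitoxantrone controls for full effect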
CDK5 inh – inhibitors of human CDK5/p35 kinase, primary screen, biochemical, single concentration; inhibition, % at 10 µM; Cyclin-dependent kinase 5 (Homo sapiens) + Cyclin-dependent kinase 5 activator 1 (Homo …; hit rate 0.01% among 330,000; Recombinant CDK5/p35, ADP-Glo luminescence, 60 min;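 active means highest replicate inhibition of at least 50% and at least 75% of replicates reaching 50%; inconclusive means only one of the two criteria met; inactive means both criteria failed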;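 further: plate controls were DMSO neutral control for no effect and GW8510 at 10 µM for full effect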
Cneo AK release – Cryptococcus neoformans cell lysis inducers, primary screen, AK release luminescence, single concentration; AID 651654, 2012; lysis activity, % at 15 µM; hit rate 0.2% among 360,000; C. neoformans lysis, adenylate kinase release luminescence, 4 h; normalised: neutral wells 0, clomiphene wells 100;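 active means mean lysis activity across replicates of at least 80%, whatever share of replicates individually reach that level; inactive means mean lysis activity below 80%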
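Material – Cryptococcus neoformans yeast cells · Quantity – 5 × 10^6 yeast cells/mL · Buffer or medium – YPD medium · Compound – single dose · Timing – 4 h static compound exposure, 37 °C, read 1 h post-reagent · Signal – adenylate kinase release luminescence · Read-out basis – lysis from increased AK signal · Benchmarks – Clomiphene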
Env fusion inh – inhibitors of HIV-1 Env-driven cell-cell fusion, primary screen, HeLa-JRFL effector, CEM21 target cells, luciferase | inhibition, % at 12.3 µM | hit rate 1.1% among 360,000 | AID 651610, 2012;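 active means mean replicate inhibition score of at least 50 and every replicate individually at or above 50; inconclusive means only one of the two criteria met; inactive means mean below 50 and not all replicates reaching 50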;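 further: 0% = plate neutral controls and 100% = maraviroc near 300 nM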
Active calls of the source: *; u = inconclusive; x = no result shown; [ ] = remark or other dose. Hits are enriched below; roughly 2.9% of the tested compounds scored in any of these assays.

SMILES | dFosB act | INS-1E GSIS act | PAX8 inh HTS | CDK5 inh | Cneo AK release | Env fusion inh
COc1ccc(/C=N/NC(=O)Cn2cnc3ccccc3c2=O)cc1OC | -6 | 56* | 11 | 1 | -2 | 31
O=C(C[C@H]1CC[C@@H]2[C@H](COC[C@@H](O)CN2Cc2ccccc2)O1)NCCc1ccccc1 | x | -14 | 11 | x | 0 | x
Cc1ccc(N2C(=O)CC(N3CCN(c4ccc(F)cc4)CC3)C2=O)c(C)c1 (stereo not given) | -5 | -14 | -12 | 0 | 0 | 11
COc1ccc(NC(=O)Nc2ccc3c(c2)C(=O)N([C@H](C)CO)C[C@H](C)[C@H](CN(C)C(=O)c2ccccc2)OCCCC[C@H](C)O3)cc1 | x | -11 | 4 | x | 41 | 61*[16.7 µM]
C[C@H](CO)N1C[C@H](C)[C@H](CN(C)S(=O)(=O)c2ccccc2)Oc2ccc(NS(=O)(=O)c3ccccc3)cc2CC1=O | x | 1 | -3 | x | -2 | 91*[16.7 µM]
O=C(C[C@H]1C[C@@H]2c3cc(NC(=O)C4CCOCC4)ccc3O[C@@H]2[C@@H](CO)O1)NCc1ccc(Oc2ccccc2)cc1 | x | -23 | 78* | x | -4 | -15[16.7 µM]
COc1ccc(C2N(c3ccccc3)C(=O)C2(F)F)cc1OC (stereo not given) | 7 | 44* | 10 | 1 | -2 | -11
Cc1cc(C)cc(SCc2noc(C(=O)NCc3ccccc3)c2C(=O)NCc2ccccc2)c1 | -1 | -3 | 12 | -1 | 0 | 64*
O=C(Nc1ccc(F)cc1)N1CCCCN2[C@H](C1)[C@@H](c1ccc(C#CC3CC3)cc1)[C@@H]2CO | x | -30 | 8 | x | 1 | x
C[C@@H]1CN([C@H](C)CO)C(=O)c2cc(NC(=O)Cc3cn(C)c4ccccc34)ccc2O[C@H]1CN(C)Cc1ccc(Oc2ccccc2)cc1 | x | -12 | x | x | -3 | -9[16.7 µM]
COc1ccccc1NC(=O)N1CCCCN2[C@H](C1)[C@@H](c1ccc(C#CC3CCCC3)cc1)[C@@H]2CO | x | 9 | 16 | x | 1 | x
C[C@H]1CN([C@@H](C)CO)S(=O)(=O)c2ccc(-c3cccnc3)cc2O[C@H]1CN(C)C(=O)C1CC1 | x | 10 | x | x | x | -11[16.7 µM]
COc1cccc(S(=O)(=O)Nc2ccc3c(c2)[C@@H]2C[C@H](CC(=O)NCc4ccc(Cl)cc4)O[C@H](CO)[C@@H]2O3)c1 | x | 7 | 18 | x | -2 | -2[16.7 µM]
O=C(NNC(=O)c1sc2cccc(Cl)c2c1Cl)NC1CCCCC1 | 7 | x | x | 2 | -1 | x
C[C@@H]1CN([C@@H](C)CO)C(=O)c2c(c3ccccc3n2C)-c2ccccc2CO[C@@H]1CN(C)C(=O)CCC(F)(F)F | x | -10 | -2 | x | 0 | -15[16.7 µM]
O=C(C[C@H]1CC[C@@H]2[C@H](COC[C@@H](O)CN2Cc2cc(F)ccc2F)O1)NCc1ccc(Oc2ccccc2)cc1 | x | -17 | x | x | -1 | x
CCC(C(=O)NC1CCCC1)N(Cc1cccs1)C(=O)Cn1nnc(-c2ccc(OC)c(OC)c2)n1 (stereo not given) | -3 | -16 | x | 0 | -3 | x
C[C@H](CO)N1C[C@H](C)[C@H](CN(C)S(=O)(=O)c2ccccc2)Oc2ccc(NS(=O)(=O)c3ccc(Cl)cc3)cc2CC1=O | x | -16 | 9 | x | 2 | 56*[16.7 µM]
COc1ccc(NC(=O)Nc2ccc3c(c2)[C@@H]2C[C@H](CC(=O)N4CCc5ccccc5C4)O[C@@H](CO)[C@@H]2O3)cc1 | x | -4 | -21 | x | -3 | 6[16.7 µM]
C[C@H](CO)N1C[C@H](C)[C@H](CN(C)S(=O)(=O)c2cn(C)cn2)OCCCC[C@H](C)Oc2ccc(NS(=O)(=O)c3ccccc3)cc2C1=O | x | 16 | 7 | x | 1 | -1[16.7 µM]
O=C(N/N=C/c1ccccc1)c1cc(-c2ccc3c(c2)OCO3)n[nH]1 | 11 | 11 | -10 | 0 | 3 | -14
O=C(Cc1ccccn1)N1CC2(C1)[C@H](c1ccccc1)[C@@H](CO)N2C(=O)c1cccnc1 | x | 26 | -1 | x | x | x
CO[C@H]1CN(C)C(=O)c2cc(NC(C)=O)ccc2OC[C@@H](C)N(C(=O)c2cnccn2)C[C@@H]1C | x | 0 | -6 | x | x | 4[16.7 µM]
Cc1ccc(-c2[nH]nc3c2C(c2cccnc2)C(C#N)=C(N)O3)cc1 (stereo not given) | -13 | 78* | x | 0 | 0 | 24
Cc1ccsc1/C=N/NC(=O)C(N)=O | -10 | 3 | 12 | -4 | x | -16
SMILES | dFosB act | INS-1E GSIS act | PAX8 inh HTS | CDK5 inh | Cneo AK release | Env fusion inh
C[C@H](CO)N1C[C@H](C)[C@H](CN(C)C(=O)c2ccccc2)OCc2ccccc2-c2c(n(C)c3ccccc23)C1=O | x | -22 | 0 | x | 0 | 58*
O=c1[nH]c(-c2ccc3c(c2)OCO3)nc2c1sc(=S)n2-c1ccccc1 | -6 | -2 | 5 | -2 | x | -10
CC(C)CC#Cc1ccc2c(c1)O[C@@H](CN(C)Cc1ccccc1)[C@@H](C)CN([C@H](C)CO)S2(=O)=O | x | 51 | x | x | x | -3[16.7 µM]
C=C[C@@]1(C)CC(=O)[C@]2(O)[C@@]3(C)[C@@H](O)CCC(C)(C)[C@@H]3[C@H](OC(C)=O)[C@H](O)[C@@]2(C)O1 | -8 | 85* | x | 1 | -1 | x
COc1cc(C2Nc3cccc4cccc(c34)N2)ccc1O | 52* | 0 | 27 | 0 | -1 | 8
COc1ccc(S(=O)(=O)Nc2ccc3c(c2)CC(=O)N([C@@H](C)CO)C[C@@H](C)[C@H](CN(C)C)O3)cc1 | x | 17 | -14 | x | 1 | x
Cc1ccc(/C=C2\SC(=S)N(CCC(=O)NNC(=O)c3ccc(O)cc3)C2=O)cc1 | 144* | 1 | -20 | 1 | -7 | -16
CCOC(=O)c1cnc2ccc(OC)cc2c1Nc1ccc(N2CCN(C)CC2)cc1 | 36* | -7 | 19 | 1 | 0 | 13
COc1cc2nc(C3CCC3)nc(N3CCN(c4ccccc4OC)CC3)c2cc1OC | -16 | -18 | 89* | -3 | x | x
O=C(COC(=O)Cc1ccc(Cl)cc1)NCc1ccc2c(c1)OCO2 | -2 | 2 | 5 | 1 | -1 | 7
O=C(CCCN1C(=O)/C(=C/c2ccccc2)SC1=S)Nc1cccc(O)c1 | -1 | -10 | 66* | 0 | x | 10
COc1ccc([Si](C)(C)[C@@H]2[C@@H](CCO)O[C@]3(C(=O)N(Cc4ccc(NC(=O)[C@H](C)O)cc4)c4ccccc43)[C@H]2C)cc1 | x | x | 101* | x | 1 | 35[16.7 µM]
